Results reported in ChEMBL document CHEMBL5046273, “Development of a Novel, Small-Molecule Brain-Penetrant Histone Deacetylase Inhibitor That Enhances Spatial Memory Formation in Mice” (J Med Chem, 2022).
Activity calls are given as the source filed them. The calls are words filed in the database; no cut-off is given here.

Tests used:
DU-145 [1] = assay: Cytotoxicity against human DU-145 cells assessed as reduction in cell viability incubated for 48 hrs by MTT assay; type: functional; settings: read-out: LD50 (the source's name)
In short: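 DU145 cells grown in DMEM with 10% FBS, penicillin/streptomycin and L-glutamine at 37 °C and 5% CO2. Cells seeded at 14 000/well and allowed to adhere 24 h. Compounds diluted from 10 mM DMSO stocks into medium (final 25–100 μM), DMSO vehicle, triplicate wells, 48 h. MTT 250 μg/mL for 4 h, dissolved in DMSO, A570 (ref 690). Normalized to DMSO; three independent experiments.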

Histone deacetylase 8 = target: T1, Histone deacetylase 8 (Homo sapiens, UniProt Q9BY41); assay: Inhibition of HDAC8 in human DU-145 cells assessed as increase in histone H3 acetylation after 24 hrs by immunofluorescence microscopy; type: cell-based
T1 sequence (Q9BY41 whole entry): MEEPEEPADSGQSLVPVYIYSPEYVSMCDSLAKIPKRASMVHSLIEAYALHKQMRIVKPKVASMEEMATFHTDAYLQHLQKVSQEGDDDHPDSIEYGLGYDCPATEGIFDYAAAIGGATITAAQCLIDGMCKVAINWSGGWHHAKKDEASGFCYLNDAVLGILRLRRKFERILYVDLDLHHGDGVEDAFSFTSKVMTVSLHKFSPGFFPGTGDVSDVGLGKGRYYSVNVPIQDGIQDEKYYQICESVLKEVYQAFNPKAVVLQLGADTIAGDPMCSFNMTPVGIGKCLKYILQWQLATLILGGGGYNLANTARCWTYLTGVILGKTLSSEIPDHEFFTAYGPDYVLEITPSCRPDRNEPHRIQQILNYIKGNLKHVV

[2] = Tmax in Swiss Webster mouse liver at 40 mg/kg, ip by LC-MS/MS analysis; type: ADME, organism-based
In short: (§1)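 Single i.p. dose of 40 mg/kg in Swiss Webster mice; blood, brain and liver taken at several time points. Tissues homogenized in acetonitrile, centrifuged, spin-filtered, dried and reconstituted, with 4,5-diphenylimidazole as instrument standard. Quantified by LC–MS/MS on a C18 column with a formic acid/MeCN gradient. Mean ± SD (n = 4), fitted to a two-compartment PK model.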

[3] = Elimination rate in Swiss Webster mouse liver at 40 mg/kg, ip by LC-MS/MS analysis; type: ADME, organism-based; in short: as §1
[4] = Cmax in Swiss Webster mouse blood at 40 mg/kg, ip by LC-MS/MS analysis; type: ADME, organism-based; set-up: route intraperitoneal, dose 40 mg/kg; settings: in vivo; in short: as §1
[5] = Drug uptake in BALB/c mouse hippocampus at 20 to 40 mg/kg, ip measured after 10 mins by mass spectroscopy method; type: ADME, organism-based; settings: in vivo, dose 20-40 mg/kg
In short: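 BALB/c mice were dosed i.p.: 20 mg/kg with brains taken at 10 min (two mice), or 40 mg/kg with brains taken at 10 and 30 min. Dorsal hippocampus was dissected on wet ice, extracted in acetonitrile and analysed by LC–MS/MS in MRM mode (m/z 485 [M+Na+] transitions) against a 4,5-diphenylimidazole internal standard.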

[6] = Drug uptake in BALB/c mouse liver at 40 mg/kg, ip measured upto 60 mins by mass spectroscopy analysis; type: ADME, organism-based; settings: in vivo, 1 h
In short: (§2)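 BALB/c mice received 40 mg/kg i.p. Retro-orbital blood was collected under isoflurane, then liver and whole brain after CO2 euthanasia, at 10, 30 and 60 min. Acetonitrile extracts were spin-filtered with 4,5-diphenylimidazole as instrument standard and analysed by LC–MS/MS.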

Histone deacetylase 2 = Histone deacetylase 2 (Homo sapiens, UniProt Q92769); assay: Inhibition of recombinant human full-length HDAC2 incubated for 10 mins by Glo-luminescence assay
In short: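 Compounds were serially diluted and incubated with enzyme for 10 min. HDAC-Glo I/II substrate/developer was then added, and luminescence read after 40 min at 23 °C. IC50 from four-parameter fits from two independent titrations, mean ± SD.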

[7] = AUC in Swiss Webster mouse blood at 40 mg/kg, ip by LC-MS/MS analysis; type: ADME, organism-based; set-up: dose 40 mg/kg; in short: as §1
[8] = Elimination rate in Swiss Webster mouse brain at 40 mg/kg, ip by LC-MS/MS analysis; type: ADME, organism-based; in short: as §1
[9] = target: T2, Histone deacetylase (Homo sapiens) (UniProt Q13547+O15379+Q9UBN7+Q92769+Q9UQL6+Q8WUI4+Q9BY41+Q96DB2+P56524+Q9UKV0+Q969S8); assay: Inhibition of HDAC in human DU-145 cells assessed as increase in histone H3 acetylation at 50 to 100 uM after 24 hrs by immunofluorescence microscopy; type: cell-based; settings: dose 50-100 µM
In short: (§3)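 Cells were fixed in 4% PFA and permeabilized in TBS-T/BSA. Staining used anti-acetyl-H3 (Lys9/Lys14) at 1:2000, an AlexaFluor 488 secondary and DAPI. At least five random fields were imaged by fluorescence microscopy; three independent experiments.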

[10] = Drug uptake in BALB/c mouse blood at 40 mg/kg, ip measured upto 60 mins by mass spectroscopy analysis; type: ADME, organism-based; settings: in vivo, 1 h; in short: as §2
[11] = Tmax in Swiss Webster mouse blood at 40 mg/kg, ip by LC-MS/MS analysis; type: ADME, organism-based; in short: as §1
Mus musculus [12] = assay: Cognitive enhancing effect in C57BL/6 mouse assessed as enhanced object recognition memory consolidation at 20 to 40 mg/kg, ip measured after 48 hrs; type: functional, organism-based; settings: dose 20-40 mg/kg
In short: (§4)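 Male C57BL/6 mice trained to 30 s of total exploration of two identical objects (20 min maximum). Immediately afterwards they received one i.p. injection at 5 mL/kg in 100% DMSO (20, 30 or 40 mg/kg); vehicle DMSO, NaBu 600 mg/kg in saline. Object placement (moved object) tested at 24 h and object recognition (novel object) at 48 h. Time with that object compared to chance (15 s) by one-sample t-test.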

Mus musculus [13] = assay: Cognitive enhancing effect in C57BL/6 mouse assessed as enhanced spatial memory at 20 to 40 mg/kg, ip measured after 24 hrs; type: functional, organism-based; settings: dose 20-40 mg/kg; in short: as §4
[14] = target: T2, Histone deacetylase (Homo sapiens); assay: Inhibition of HDAC in human DU-145 cells assessed as increase in histone H3 acetylation after 24 hrs by immunofluorescence microscopy; type: cell-based; in short: as §3
[15] = Half life in Swiss Webster mouse liver at 40 mg/kg, ip by LC-MS/MS analysis; type: ADME, organism-based; settings: in vivo; in short: as §1
DU-145 [16] = assay: Cytotoxicity against human DU-145 cells assessed as reduction in cell viability at 100 uM incubated for 48 hrs by MTT assay; type: functional
In short: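 DU145 cells in DMEM with 10% FBS were seeded at 14 000 cells/well and allowed to adhere for 24 h. Test agents were diluted from 10 mM DMSO stocks (100, 50, 25 µM; 10, 5, 1.25 nM) and applied in triplicate for 48 h at 37 °C, 5% CO2, with DMSO as vehicle. Read-out was 250 µg/mL MTT for 4 h, DMSO solubilization, and A570 with 690 nm reference. Values normalized to DMSO.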

Chain of Histone deacetylase 2 (Q92769 whole entry): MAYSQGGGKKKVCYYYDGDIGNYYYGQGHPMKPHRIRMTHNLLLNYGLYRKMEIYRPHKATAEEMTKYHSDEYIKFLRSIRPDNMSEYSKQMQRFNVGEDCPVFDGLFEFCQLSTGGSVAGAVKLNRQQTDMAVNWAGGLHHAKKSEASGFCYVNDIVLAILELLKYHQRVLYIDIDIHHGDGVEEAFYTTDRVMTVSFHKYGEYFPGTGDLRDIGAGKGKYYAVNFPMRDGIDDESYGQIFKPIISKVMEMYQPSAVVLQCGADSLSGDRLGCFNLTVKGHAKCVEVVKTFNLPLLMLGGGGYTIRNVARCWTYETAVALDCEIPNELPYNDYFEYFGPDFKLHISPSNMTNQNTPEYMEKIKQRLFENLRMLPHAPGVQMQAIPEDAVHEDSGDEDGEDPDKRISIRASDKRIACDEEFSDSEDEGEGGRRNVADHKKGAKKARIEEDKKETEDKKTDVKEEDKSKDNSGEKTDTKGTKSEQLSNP

CC(C)(C)OC(=O)CC(O)/C=C/CCSSCC/C=C/C(O)CC(=O)OC(C)(C)C (stereo not drawn)
CC50 (DU-145 [1]): 39 µM
IC50 (Histone deacetylase 8): 11 µM
Tmax [2]: 10 min
k el [3]: 0.000283 s⁻¹
Cmax [4]: 131.2 ng/mL
Drug uptake [5]: Active
Drug uptake [6]: Active
IC50 (Histone deacetylase 2): 100 µM
AUC [7]: 88.1 ng·h/mL
k el [8]: 0.000867 s⁻¹
inhibition [9]: Active
Drug uptake [10]: Active
Tmax [11]: 10 min
Activity (Mus musculus [12]): inactive
Activity (Mus musculus [13]): Active
inhibition [14]: Dose-Dependent Effect
t1/2 [15]: 41 min
inhibition at 100 µM (DU-145 [16]): 80%
